Results on six compounds are retold here after ChEMBL document CHEMBL3797062, “Diterpenes from the Trunk of Abies holophylla and Their Potential Neuroprotective and Anti-inflammatory Activities” (J Nat Prod, 2016).

The source made the active and inactive calls. No cut-off for these calls is given here.

Data set [1] is described as follows: Cytotoxicity in human HCT116 cells by SRB assay. The format is functional, cell-based. As to conditions: HCT-116. On the technique in general: In SRB staining, fixed cells bind dye roughly in proportion to their protein.
Data set [2] is described as follows: Cytotoxicity in LPS-activated mouse BV2 cells assessed as cell viability at 20 uM after 24 hrs by MTT assay. The format is cell-based. The settings on record: bv-2, 24 h. In short, it runs like this:
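Mouse microglial BV2 cells were seeded at 4 × 10^4 cells/well, treated with or without compound, stimulated with LPS (100 ng/mL), and incubated for 24 h. Viability was read by MTT assay, as the reduction of yellow MTT to purple formazan by viable cells.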
(In general: Tetrazolium dyes change colour on reduction, which living cells bring about.)

Data set [3] is described as follows: Cytotoxicity in rat C6 cells assessed as cell viability at 20 uM after 24 hrs by MTT assay. The data set is classed as cell-based. As to conditions: read-out: Activity. In short, it runs like this:
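C6 glioma cells seeded at 1 × 10^5 cells/well. After 24 h, switched to serum-free DMEM with compound at 20 μM for a further 24 h. Viability by MTT, expressed as % of untreated control. Means ± SD of three independent experiments.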

Data set [4] in a line: Cytotoxicity in human SKOV3 cells by SRB assay. The format is functional, cell-based. As to conditions: SK-OV-3.
Data set [5] is described as follows: (§1) Antiinflammatory activity in mouse BV2 cells assessed as inhibition of LPS-induced NO production after 24 hrs by Griess assay. The data set is classed as functional, cell-based. As to conditions: BV-2, 24 h. In a few lines:
(§2)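 BV2 microglia seeded at 4 × 10^4 cells/well, given compound at various concentrations with LPS (100 ng/mL), incubated 24 h. Nitrite in the medium read with Griess reagent (0.1% N-1-naphthylethylenediamine dihydrochloride, 1% sulfanilamide in 5% phosphoric acid, equal volume of supernatant), absorbance at 570 nm after 10 min. Sodium nitrite standard curve. IC50 derived. L-NMMA positive control.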
A general note: The Griess reaction detects nitrite, a stable product of nitric oxide.

The test system of a further data set is C6. The data set is described as follows: Neuroprotective activity in rat C6 cells assessed as induction of NGF release at 20 uM after 24 hrs by ELISA. The format is functional. In a few lines:
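C6 glioma cells seeded at 1 × 10^5 cells/well. After 24 h, treated with compound at 20 μM in serum-free DMEM for a further 24 h. NGF secreted into the conditioned medium quantified by ELISA and expressed as % of untreated control (100%). 6-Shogaol positive control. Means ± SD of three independent experiments run in triplicate.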

For a further data set, the system named is SK-MEL-2. Description: Cytotoxicity in human SK-MEL-2 cells by SRB assay. The data set is classed as functional, cell-based.
Another data set concerns A549. Description: Cytotoxicity in human A549 cells by SRB assay. The data set is classed as functional, cell-based.
Another data set relates to C6 (Rattus norvegicus). The data set is described as follows: Neuroprotective activity in rat C6 glioma cells assessed as induction of NGF release at 20 uM for 24 hrs.
The next data set relates to BV-2. The data set is described as §1. The data set is classed as functional, cell-based. In a few lines: as §2

A word on the IC50: it is the point on the concentration scale where inhibition reaches its midpoint. For `CC(C)C1=C[C@@]2(O)CC[C@@H]3[C@](C)(CCC[C@@]3(C)C(=O)O)[C@H]2CC1=O`, the IC50 in [1] is over 10 µM; in data set [4], over 10 µM; in [5], 56.1 µM; in the data set with SK-MEL-2, over 10 µM; in the data set with A549, over 10 µM. Besides, the Activity result is “Non-toxic” in [2] and 166.1% in the data set on C6. In addition, in [3], the viability at 24 h, 20 µM is 91.2%.

For `CCCCC/C=C/C(=O)CCc1ccc(O)c(OC)c1` [SHOGAOL], in the data set with C6 (Rattus norvegicus), the Activity turned out to be 141.8%. In addition, the viability at 24 h, 20 µM in data set [3] is 119%.

Regarding `CC(C)[C@]12C=C3CC[C@H]4[C@](C)(C(=O)O)CCC[C@]4(C)[C@@]3(CC1)OO2`, the 50% inhibitory concentration (IC50) in data set [1] was over 10 µM; in [4], over 10 µM; in data set [5], 57.3 µM; in the data set on SK-MEL-2, over 10 µM; in the data set on A549 it was over 10 µM. For the same compound, the Activity entry in data set [2] is listed as “Non-toxic”; with C6 it was 175.9%. In addition, the viability at 24 h, 20 µM in data set [3] turned out to be 109%.

In the case of `CC(C)[C@]12C=C3C(=O)C[C@H]4[C@](C)(C(=O)O)CCC[C@]4(C)[C@@]3(CC1)OO2`, the concentration for half-maximal inhibition (IC50) in data set [1] is over 10 µM; in [4], over 10 µM; in data set [5], 30.1 µM; in the data set on SK-MEL-2, over 10 µM; in the data set with A549, over 10 µM. Moreover, in data set [2], the Activity result is recorded as “Non-toxic”.

`CC(C)c1ccc2c(c1)[C@H](O)C[C@H]1[C@](C)(C(=O)O)CCC[C@]21C`: the IC50 (in data set [1]; in data set [4]; in the data set on SK-MEL-2; in the data set with A549) was over 10 µM throughout. Besides, in [3], the viability at 24 h, 20 µM came to 101%. The inhibition entry in the data set on BV-2 is “inactive”. For the same compound, in the data set on C6, the Activity was 204.3%.

As to `CC(C)c1ccc2c(c1)[C@H](O)C[C@H]1[C@](C)(CO)CCC[C@]21C`, the half-maximal inhibitory concentration (IC50) (in data set [1]; in data set [4]; in the data set on SK-MEL-2; in the data set on A549) was over 10 µM throughout. Further, in [3], the viability at 24 h, 20 µM was determined as 89.3%. In the data set with BV-2, the inhibition result is “inactive”. Further, the Activity in the data set with C6 is reported as 177.1%.
